Data published in ChEMBL document CHEMBL2331355, “Synthesis, structure activity relationship and mode of action of 3-substitutedphenyl-1-(2,2,8,8-tetramethyl-3,4,9,10-tetrahydro-2H,8H-pyrano[2,3-f]chromen-6-yl)-propenones as novel anticancer agents in human leukaemia HL-60 cells” (Eur J Med Chem, 2013).

Key:
Assay type in all cases: functional
ASPC1 = assay: Growth inhibition of human AsPC1 cells at 50 uM after 48 hrs by MTT assay; conditions: ASPC1, 48 h, read-out: GI
How it was run: (§1)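 Single-concentration MTT screen at 50 µM over 48 h in 96-well plates. Compounds giving >50% inhibition were rescreened at 30 µM. OD read at 570 nm, reference 620 nm. Result expressed as % growth inhibition versus untreated control. Mitomycin C, adriamycin or 5-fluorouracil used as positive controls. Mean ± SD of three independent experiments.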

PC-3 [1] = assay: Growth inhibition of human PC3 cells at 50 uM after 48 hrs by MTT assay; conditions: PC-3, 48 h, read-out: GI; how it was run: as §1
MIA PaCa-2 = assay: Growth inhibition of human MIAPaCa2 cells at 50 uM after 48 hrs by MTT assay; conditions: MIA PaCa-2, 48 h, read-out: GI; how it was run: as §1
MDA-MB-435 = assay: Growth inhibition of human MDA-MB-435 cells at 50 uM after 48 hrs by MTT assay; conditions: MDA-MB-435, 48 h, read-out: GI; how it was run: as §1
HL-60 = assay: Growth inhibition of human HL60 cells at 50 uM after 48 hrs by MTT assay; conditions: HL-60, 48 h, read-out: GI; how it was run: as §1
MCF7 = assay: Growth inhibition of human MCF7 cells at 50 uM after 48 hrs by MTT assay; conditions: MCF7, 48 h, read-out: GI; how it was run: as §1
Caco-2 = assay: Growth inhibition of human Caco2 cells at 50 uM after 48 hrs by MTT assay; conditions: Caco-2, 48 h, read-out: GI; how it was run: as §1
PC-3 [2] = assay: Growth inhibition of human PC3 cells at 10 uM after 48 hrs by MTT assay; conditions: PC-3, 48 h, read-out: GI
How it was run: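 MTT assay. Suspension or adherent cells were exposed to compound for 48 h. OD was read at 570 nm (reference 620 nm), with untreated control OD set as 100% viability. Results are percent growth inhibition, mean ± SD of three independent experiments.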

| SMILES | inhibition of growth at 50 µM (ASPC1) | inhibition of growth at 50 µM (PC-3 [1]) | inhibition of growth at 50 µM (MIA PaCa-2) | inhibition of growth at 50 µM (MDA-MB-435) | inhibition of growth at 50 µM (HL-60) | inhibition of growth at 50 µM (MCF7) | inhibition of growth at 50 µM (Caco-2) | inhibition of growth at 10 µM (PC-3 [2]) |
| --- | --- | --- | --- | --- | --- | --- | --- | --- |
| CC1(C)CCc2cc(C(=O)/C=C/c3ccccc3Cl)c3c(c2O1)CCC(C)(C)O3 | 15% | 52% | 31% | 33% | 41% | 9% | 11% | – |
| CC1(C)CCc2cc(C(=O)/C=C/c3ccccc3)c3c(c2O1)CCC(C)(C)O3 | 17% | 51% | 24% | 47% | 32% | 14% | 34% | – |
| CO[C@@]12[C@H](COC(N)=O)C3=C(C(=O)C(C)=C(N)C3=O)N1C[C@@H]1N[C@@H]12 [MITOMYCIN] | – | – | – | – | – | – | – | 68% |
